High-throughput results from PubChem.
FGF22 binding: shifts melting point of recombinant human FGF22; activity (Tm shift, normalised), % at 9.99 µM; 340,000 compounds, 1.5% hits; recombinant FGF22 thermal shift, SYPRO orange fluorescence; percent of sucrose octasulfate shift, DMSO zero; AID 651658; Q9HCT0;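 active = mean Tm shift, scaled 0 neutral to 100 positive control, at about 1.3% or above, every replicate too, limit read from the data; inconclusive = no clear call, values can overlap the other calls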
ERAP1 HTS inh: inhibitors of human ERAP1 aminopeptidase; Q9NZ08; recombinant ERAP1, Leu-AMC fluorescence, 60 min; inhibition, % at 10.7 µM; 340,000 compounds, 0.15% hits;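 active = mean replicate inhibition of at least 30%, or all replicates individually reaching that 30% level; inactive = mean below 30% and not every replicate reaching it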;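 note: 0% = neutral control wells and 100% = L-leucinethiol positive control wells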
DENV2 CPE rescue: inhibitors of DENV2 cytopathic effect; 350,000 compounds, 1.7% hits; DENV2-infected cells, cytopathic effect rescue, plate reader; AID 651640; CPE inhibition, % at 9.99 µM; in the data active = CPE inhibition above about 20%, passing the limit was not always enough; inconclusive = no clear call, values can overlap the other calls; tested in BHK-21 cells;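 note: 0% = median of neutral control wells and 100% = median of positive control wells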
F508del corr: CFTR F508del correction in bronchial cells. 350,000 compounds, 0.36% hits. CFBE cells, YFP halide quenching; stimulated with forskolin plus potentiator P3; % fluorescence drop versus neutral controls. AID 720511. activity (quench increase), % at 7.58 µM;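 active = mean added fluorescence quench of at least 8% versus neutral control, with both replicates also reaching 8%; inconclusive = only one of the mean or replicate conditions met; inactive = mean below 8% and not both replicates reaching 8%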;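 note: cells transiently co-express mutant CFTR-F508del with the halide-sensitive YFP; corrector assay measuring rescue of mutant channel to the surface after 24 h compound exposure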
E-sel inducer: induces E-selectin expression in human endothelial cells. HUVEC E-selectin immunofluorescence imaging; normalized: neutral wells 0, TNF-alpha wells 100. AID 686992. 260,000 compounds, 0.37% hits. activation, % at 7.58 µM;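 active = mean E-selectin-positive cell signal at least 10% of the positive control, reached in at least 60% of replicates, without over 20% cell loss; inconclusive = no rule given, readout overlaps actives, possibly toxicity-flagged; inactive = the rest, including those meeting only one limit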
Target sequence (P16581 whole entry, looked up): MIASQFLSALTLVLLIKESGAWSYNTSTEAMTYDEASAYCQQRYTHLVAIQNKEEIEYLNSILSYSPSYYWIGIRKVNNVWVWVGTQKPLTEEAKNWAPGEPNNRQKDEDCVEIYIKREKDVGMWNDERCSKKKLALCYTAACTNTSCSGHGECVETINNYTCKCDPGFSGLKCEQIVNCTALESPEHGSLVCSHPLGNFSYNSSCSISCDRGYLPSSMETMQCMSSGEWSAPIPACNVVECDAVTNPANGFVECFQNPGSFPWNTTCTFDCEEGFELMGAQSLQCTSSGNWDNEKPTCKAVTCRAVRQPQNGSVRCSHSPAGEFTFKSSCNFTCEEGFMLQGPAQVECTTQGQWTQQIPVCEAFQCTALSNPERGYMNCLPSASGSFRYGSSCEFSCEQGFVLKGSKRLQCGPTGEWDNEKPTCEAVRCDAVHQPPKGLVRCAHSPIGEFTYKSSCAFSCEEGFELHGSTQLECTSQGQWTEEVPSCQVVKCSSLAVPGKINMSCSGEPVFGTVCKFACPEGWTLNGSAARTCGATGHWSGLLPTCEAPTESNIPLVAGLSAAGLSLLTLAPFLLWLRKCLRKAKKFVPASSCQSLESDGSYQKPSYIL
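Test system: HUVEC | Signal: Immunofluorescence imaging | Read-out: Percent E-selectin-positive cells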
Starred values were filed as active, the others as inactive; u = inconclusive; x = not tested or not shown. This is a sample that favours compounds with a hit; in the whole collection about 3.7% have one here.

SMILES | FGF22 binding | ERAP1 HTS inh | DENV2 CPE rescue | F508del corr | E-sel inducer
CN(C)CC(=O)N1[C@@H]2Cn3c(ccc(C4=CCCC4)c3=O)[C@H]1[C@@H](C(=O)NCC1CC1)[C@@H]2CO | 0 | -1 | 3 | 0 | 0
C[C@@H]1CN([C@H](C)CO)C(=O)c2cccc(NC(=O)Nc3ccc(C(F)(F)F)cc3)c2O[C@@H]1CN(C)C(=O)Nc1ccc(C(F)(F)F)cc1 | 0 | -1 | 50* | 0 | 3
CCCNC(=O)C[C@H]1C[C@@H]2c3cc(NC(=O)Nc4ccccc4F)ccc3O[C@@H]2[C@H](CO)O1 | 0 | 3 | -4 | -1 | 0
COc1ccccc1C(=O)NCCC(=O)N1CCN(C(=O)c2ccco2)CC1 | 0 | 3 | u | 1 | -2
O=C1CS(=O)(=O)C(c2ccccc2)N1c1cccc(Cl)c1 (stereo unspecified) | 0 | 4 | 3 | 2 | x
COCCSc1ccccc1C(=O)Nc1cc([N+](=O)[O-])ccc1OC | 0 | -4 | -5 | 18* | 2
CCNc1nc(NC(C)(C)C)nc(Oc2ccc(=O)n(-c3ccccc3)n2)n1 | 0 | 1 | -1 | 2 | 43*
O=C(N/C(=C/c1cccs1)C(=O)N1CCOCC1)c1ccccc1 | 44* | -2 | u | -2 | x
CC(C)N(Cc1ccccc1)C(=O)COC(=O)c1cnc(Cl)c(Cl)c1 | 0 | -3 | 67* | 1 | 1
O=C(N[C@@H]1CC[C@@H](CC(=O)N2CCN(c3ccccc3)CC2)O[C@H]1CO)c1ccccc1 | 0 | -4 | 4 | 0 | 0
CO[C@@H]1CN(C)C(=O)c2ccc(NC(=O)Nc3ccccc3F)cc2OC[C@@H](C)N(C(C)=O)C[C@H]1C | x | -2 | 5 | -1 | 0
COc1ccc(S(=O)(=O)N[C@H]2CC[C@H](CC(=O)NCCc3ccncc3)O[C@H]2CO)cc1 | 0 | 2 | 23* | 4 | -2
Cc1ccc(S(=O)(=O)Nc2ccc3c(c2)C(=O)N([C@H](C)CO)C[C@H](C)[C@H](CN(C)S(=O)(=O)c2ccc(Cl)cc2)OCCCC[C@@H](C)O3)cc1 | 0 | x | 66* | 4 | 0
Nc1ncnc2c(C3OC(CO)C(O)C3O)scc12 (stereo unspecified) | 43* | -2 | 2 | 6 | 2
CCOC(=O)C1CCCN(C(=O)c2c(-c3ccccc3)noc2C)CC1 (stereo unspecified) | 0 | 3 | -2 | 1 | 0
O=C(CCN1CCCCC1)NCC[C@@H]1CC[C@H](NC(=O)c2ccc(F)cc2)[C@@H](CO)O1 | 0 | 0 | -8 | 2 | 0
CC(C)(C)NC(=O)COC(=O)c1ccc(Cl)nc1 | 43* | 3 | 10 | -1 | x
O=C(NCc1ccccc1)[C@H]1CCCN1C(=O)[C@H]1CCCN1C(=O)c1ccccc1 | 0 | -4 | 10 | 1 | 0
C[C@H](CO)N1C[C@H](C)[C@@H](CN(C)Cc2ccc(Cl)c(Cl)c2)OCCCC[C@H](C)Oc2ccc(NS(=O)(=O)c3ccccc3)cc2C1=O | 1 | -5 | 1 | 3 | 0
C[C@H](CO)N1C[C@H](C)[C@H](CN(C)Cc2cccnc2)Oc2cc(C3=CCCC3)ccc2S1(=O)=O | 0 | 1 | 28* | -2 | 0
CN1C(=O)c2cc(NC(=O)c3ccc(Cl)cc3)ccc2OC[C@@H]2O[C@H](CC(=O)NCc3cccc(F)c3)CC[C@H]21 | 0 | -1 | -24 | 12* | 0
COc1cccc(S(=O)(=O)N(C)C[C@@H]2Oc3cc(C#CCN(C)C)ccc3S(=O)(=O)N([C@@H](C)CO)C[C@H]2C)c1 | 0 | -2 | -8 | -6 | 0
O=C(CN1CCOCC1)N1CCCCN2[C@H](CO)[C@@H](c3ccc(-c4ccccc4)cc3)[C@H]2C1 | 0 | 1 | 54* | -2 | 1
CC(C)NC(=O)N(C)C[C@H]1OCCCC[C@H](C)Oc2ccc(NC(=O)Nc3ccc(F)cc3)cc2C(=O)N([C@@H](C)CO)C[C@H]1C | 0 | -4 | 56* | 2 | 0
C[C@H]1CN([C@@H](C)CO)C(=O)c2cc(NC(=O)Cc3ccccc3)ccc2O[C@H]1CN(C)Cc1ccc(C(=O)O)cc1 | 0 | 1 | 5 | -1 | 0
SMILES | FGF22 binding | ERAP1 HTS inh | DENV2 CPE rescue | F508del corr | E-sel inducer
CN(C)S(=O)(=O)c1cccc(C(=O)Nc2ccc(S(=O)(=O)N3CCCC3)cc2)c1 | 44* | 1 | -2 | 0 | 3
CCCNC(=O)C[C@H]1CC[C@H]2[C@@H](COC[C@@H](O)CN2C(=O)Nc2ccccc2OC)O1 | 0 | 0 | 44* | -3 | 0
CCCCCc1ccc(-c2cn(CCc3c[nH]c4ccccc34)nn2)cc1 | 0 | -7 | x | 2 | x
Cc1noc(C)c1NC(=O)Nc1cccc2c1O[C@H](CN(C)Cc1ccc(C(F)(F)F)cc1)[C@H](C)CN([C@@H](C)CO)C2=O | 0 | -2 | 21* | -4 | -5
Cc1ccccc1C(=O)NCCN1CCOCC1 | 44* | -1 | -1 | -3 | x
CCS(=O)(=O)N[C@H]1C=C[C@H](CC(=O)NC2Cc3ccccc3C2)O[C@H]1CO | 0 | 1 | 3 | 0 | 0
Cc1noc(C)c1S(=O)(=O)N(C)C[C@H]1Oc2ccc(NS(=O)(=O)c3cn(C)cn3)cc2CC(=O)N([C@@H](C)CO)C[C@@H]1C | 0 | 1 | 10 | -1 | -8
COC(=O)c1[nH]c2ccccc2c1NC(=O)/C=C/c1ccc2c(c1)OCO2 | 0 | -1 | 38* | 3 | -1
O=C(CN1C(=O)c2ccccc2C1=O)Nc1cc([N+](=O)[O-])ccc1O | 44* | 2 | 1 | -2 | 1
CCN(C(=O)COC(=O)c1ccccc1OCc1ccc(Cl)cc1)C1CCS(=O)(=O)C1 (stereo unspecified) | 43* | 5 | 1 | -2 | -1
CC=Cc1ccc2n(c1=O)C[C@@H]1[C@@H](CO)[C@H](C(=O)NCCC)N(CC3CC3)[C@H]21 (mixture of isomers) | 0 | -3 | 7 | -1 | 0
O=C(Nc1ccccc1F)N[C@H]1CC[C@H](CCNC(=O)C2CCCCC2)O[C@@H]1CO | 0 | -4 | 1 | -4 | 0
Cc1ccc(S(=O)(=O)CC(N)=O)cc1 | 0 | 7 | 5 | 0 | x
O=C(C[C@@H]1CC[C@H]2[C@@H](COC[C@@H](O)CN2C(=O)c2ccccc2)O1)Nc1ccc(-c2ccccc2)cc1 | x | -1 | 48* | -1 | 1
Cc1noc(C)c1NC(=O)N[C@@H]1CC[C@H](CCNC(=O)C2CCC2)O[C@H]1CO | 0 | 4 | 6 | 1 | -1
